The source of these data is ChEMBL document CHEMBL1156563, “Synthesis and antiproliferative evaluation of amide-containing flavone and isoflavone derivatives” (Bioorg Med Chem, 2008).

Where only a bound is given, the exact number is not on record here.

In assay [1] the test system is MT2. Put plainly: Antiproliferative activity against human MT2 cells after 72 hrs by MTT assay. The format is functional. Particulars: MT2, 72 h. Summed up: (§1)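 Cells were exposed to a range of concentrations for 72 h. Compounds came from 20 mM stocks in 100% DMSO. Cells were then given MEM with 0.4 mg/mL MTT for 2 h, and formazan was read at 570 nm. GI50 was taken from percentage conversion relative to mock-treated controls and reported as mean SD of three independent experiments.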
A general note: Tetrazolium assays rely on reduction of a dye to a coloured formazan, in cell work by metabolically active cells.

Assay [2] is described as follows: Antiproliferative activity against human NPC-TW01 cells after 72 hrs by MTT assay. The format is functional. Particulars: NPC-TW01, 72 h. Summed up:
as §1

The subject of assay [3] is NCI-H661. The assay is described as follows: Antiproliferative activity against human NCI-H661 cells after 72 hrs by MTT assay. The class given is functional. The settings on record: NCI-H661, 72 h. Summed up:
as §1

Assay [4] is described as follows: Cell cycle arrest in human NPC-TW01 cells assessed as accumulation at G2/M phase at 10.5 uM after 72 hrs by flow cytometry. The class given is functional, cell-based. The method, boiled down:
(§2)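 Exponentially growing cells were treated for 72 h. Controls received complete medium with 0.5% DMSO for 72 h. Cells were fixed, incubated with RNase and stained. DNA content was measured on a FACScan flow cytometer, and the percentage of cells in each cell-cycle phase was determined.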
A general note: A flow cytometer gives signals particle by particle.

Assay [5] can be described thus: Cell cycle arrest in human NPC-TW01 cells assessed as accumulation at S phase at 10.5 uM after 72 hrs by flow cytometry. The class given is functional, cell-based. Summed up: as §2
Assay [6] in a line: Cell cycle arrest in human NPC-TW01 cells assessed as accumulation at sub-G1 phase at 10.5 uM after 72 hrs by flow cytometry. The format is functional, cell-based. The method, boiled down:
as §2

Assay [7] in a line: Cell cycle arrest in human NPC-TW01 cells assessed as accumulation at G0/G1 phase at 30 uM after 96 hrs by flow cytometry. The format is functional, cell-based. The method, boiled down: (§3)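 Time course in exponentially growing cells at two concentrations, sampled at the indicated times. Controls were kept in complete medium with 0.3% DMSO for the same periods. Cells were fixed, RNase-treated and stained. DNA content was read on a FACScan flow cytometer, and the percentage of cells in sub-G1, G0/G1, S and G2/M was determined.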

Assay [8] is described as follows: Cell cycle arrest in human NPC-TW01 cells assessed as accumulation at sub-G1 phase at 30 uM after 72 hrs by flow cytometry. The class given is functional, cell-based. The method, boiled down:
as §3

Assay [9] is described as follows: Cell cycle arrest in human NPC-TW01 cells assessed as accumulation at G2/M phase at 60 uM after 48 hrs by flow cytometry. The class given is functional, cell-based. The method, boiled down: as §3
A short description of assay [10]: Cell cycle arrest in human NPC-TW01 cells assessed as accumulation at S phase at 30 uM after 48 hrs by flow cytometry. The class given is functional, cell-based. Summed up:
as §3

The nature of assay [11]: Cell cycle arrest in human NPC-TW01 cells assessed as accumulation at G2/M phase at 60 uM after 72 hrs by flow cytometry. The class given is functional, cell-based. The method, boiled down: as §3
A short description of assay [12]: Cell cycle arrest in human NPC-TW01 cells assessed as accumulation at G0/G1 phase at 60 uM after 48 hrs by flow cytometry. The class given is functional, cell-based. The method, boiled down: as §3
The nature of assay [13]: Cell cycle arrest in human NPC-TW01 cells assessed as accumulation at G2/M phase at 30 uM after 96 hrs by flow cytometry. The class given is functional, cell-based. Summed up: as §3
Assay [14] can be described thus: Cell cycle arrest in human NPC-TW01 cells assessed as accumulation at G0/G1 phase at 30 uM after 72 hrs by flow cytometry. The class given is functional, cell-based. The method, boiled down:
as §3

Assay [15] is described as follows: Cell cycle arrest in human NPC-TW01 cells assessed as accumulation at G0/G1 phase at 30 uM after 48 hrs by flow cytometry. The class given is functional, cell-based. Summed up: as §3
Assay [16] in a line: Cell cycle arrest in human NPC-TW01 cells assessed as accumulation at S phase at 60 uM after 96 hrs by flow cytometry. The class given is functional, cell-based. The method, boiled down: as §3
Assay [17] is described as follows: Cell cycle arrest in human NPC-TW01 cells assessed as accumulation at G2/M phase at 30 uM after 72 hrs by flow cytometry. The class given is functional, cell-based. Summed up: as §3
Assay [18] in a line: Cell cycle arrest in human NPC-TW01 cells assessed as accumulation at G0/G1 phase at 60 uM after 24 hrs by flow cytometry. The class given is functional, cell-based. The method, boiled down: as §3
Assay [19] can be described thus: Cell cycle arrest in human NPC-TW01 cells assessed as accumulation at S phase at 30 uM after 24 hrs by flow cytometry. The class given is functional, cell-based. The method, boiled down:
as §3

Assay [20] is described as follows: Cell cycle arrest in human NPC-TW01 cells assessed as accumulation at sub-G1 phase at 60 uM after 72 hrs by flow cytometry. The class given is functional, cell-based. Summed up:
as §3

Assay [21] in a line: Cell cycle arrest in human NPC-TW01 cells assessed as accumulation at G2/M phase at 30 uM after 48 hrs by flow cytometry. The format is functional, cell-based. The method, boiled down:
as §3

Assay [22] can be described thus: Cell cycle arrest in human NPC-TW01 cells assessed as accumulation at G2/M phase at 60 uM after 96 hrs by flow cytometry. The format is functional, cell-based. The method, boiled down: as §3
Assay [23] in a line: Cell cycle arrest in human NPC-TW01 cells assessed as accumulation at sub-G1 phase at 60 uM after 24 hrs by flow cytometry. The format is functional, cell-based. The method, boiled down: as §3
A short description of assay [24]: Cell cycle arrest in human NPC-TW01 cells assessed as accumulation at sub-G1 phase at 60 uM after 48 hrs by flow cytometry. The class given is functional, cell-based. Summed up: as §3
Assay [25] in a line: Cell cycle arrest in human NPC-TW01 cells assessed as accumulation at S phase at 60 uM after 24 hrs by flow cytometry. The format is functional, cell-based. The method, boiled down:
as §3

Assay [26] can be described thus: Cell cycle arrest in human NPC-TW01 cells assessed as accumulation at S phase at 60 uM after 72 hrs by flow cytometry. The format is functional, cell-based. Summed up: as §3
Assay [27] can be described thus: Cell cycle arrest in human NPC-TW01 cells assessed as accumulation at sub-G1 phase at 60 uM after 96 hrs by flow cytometry. The format is functional, cell-based. Summed up:
as §3

Assay [28] is described as follows: Cell cycle arrest in human NPC-TW01 cells assessed as accumulation at sub-G1 phase at 30 uM after 96 hrs by flow cytometry. The class given is functional, cell-based. Summed up:
as §3

Assay [29] is described as follows: Cell cycle arrest in human NPC-TW01 cells assessed as accumulation at S phase at 30 uM after 96 hrs by flow cytometry. The class given is functional, cell-based. Summed up:
as §3

A short description of assay [30]: Cell cycle arrest in human NPC-TW01 cells assessed as accumulation at S phase at 60 uM after 48 hrs by flow cytometry. The format is functional, cell-based. Summed up:
as §3

Assay [31] is described as follows: Cell cycle arrest in human NPC-TW01 cells assessed as accumulation at G0/G1 phase at 60 uM after 72 hrs by flow cytometry. The format is functional, cell-based. The method, boiled down: as §3
Assay [32] can be described thus: Cell cycle arrest in human NPC-TW01 cells assessed as accumulation at sub-G1 phase at 30 uM after 48 hrs by flow cytometry. The format is functional, cell-based. The method, boiled down: as §3
Assay [33] can be described thus: Cell cycle arrest in human NPC-TW01 cells assessed as accumulation at sub-G1 phase at 30 uM after 24 hrs by flow cytometry. The format is functional, cell-based. The method, boiled down:
as §3

Assay [34] in a line: Cell cycle arrest in human NPC-TW01 cells assessed as accumulation at G0/G1 phase at 30 uM after 24 hrs by flow cytometry. The format is functional, cell-based. Summed up:
as §3

Assay [35] in a line: Cell cycle arrest in human NPC-TW01 cells assessed as accumulation at G0/G1 phase at 60 uM after 96 hrs by flow cytometry. The format is functional, cell-based. Summed up:
as §3

The nature of assay [36]: Cell cycle arrest in human NPC-TW01 cells assessed as accumulation at G2/M phase at 60 uM after 24 hrs by flow cytometry. The format is functional, cell-based. Summed up:
as §3

The nature of assay [37]: Cell cycle arrest in human NPC-TW01 cells assessed as accumulation at S phase at 30 uM after 72 hrs by flow cytometry. The class given is functional, cell-based. The method, boiled down:
as §3

The nature of assay [38]: Cell cycle arrest in human NPC-TW01 cells assessed as accumulation at G2/M phase at 30 uM after 24 hrs by flow cytometry. The class given is functional, cell-based. The method, boiled down: as §3

Take `COc1ccc(NC(=O)COc2ccc3c(=O)c(-c4ccccc4)coc3c2)cc1`: the figures for the concentration for 50% growth inhibition (GI50) in assay [1], in assay [2] and in assay [3] were 4.55 µM, 6.7 µM and 9.53 µM, respectively.

On to `O=C(COc1ccc2c(=O)cc(-c3ccccc3)oc2c1)Nc1ccccc1`, for which the 50% growth inhibitory concentration (GI50) in assay [1], in assay [2] and in assay [3] was > 10 µM in each case.

Regarding `O=C(COc1ccc2oc(-c3ccccc3)cc(=O)c2c1)Nc1ccc(-c2ccccc2)cc1`, the values for the concentration for 50% growth inhibition (GI50) in assay [1], in [2] and in [3] were > 10 µM, 0.64 µM and 9.71 µM, respectively.

With `COc1ccc(NC(=O)COc2ccc3c(=O)cc(-c4ccccc4)oc3c2)cc1`, the concentration for 50% growth inhibition (GI50) – broadly, the concentration at which growth is held to half of that of the control – in assay [1] stood at 6.7 µM; in [2] it was 5.97 µM; in assay [3], 5.5 µM.

Take `COc1ccc(NC(=O)COc2ccc3oc(-c4ccccc4)cc(=O)c3c2)cc1`: the Activity in assay [4] was 5.3%; in [5], 13.6%; in [6], 3.3%. Also, the GI50 in [1] is 3.01 µM; in [2] it was 0.71 µM; in assay [3] it was 0.84 µM.

With `O=C(COc1ccc2oc(-c3ccccc3)cc(=O)c2c1)Nc1ccc(F)cc1`, the Activity in [7] was 70.7%; in [8], 4.79%; in assay [9], 10.5%; in assay [10], 24.2%; in assay [11], 6.64%; in [12] it was 68.3%. In addition, the Activity was 8.6% in [13]; 71% in assay [14]; 59.8% in assay [15]; 5.2% in assay [4]; 12.8% in assay [16]; 9.47% in [17]. Also, the Activity was 51.5% in [18]; 27.6% in assay [19]; 4.5% in assay [20]; 13.4% in [21]; 7.78% in [22]; 2.27% in assay [23]. For the same molecule, the Activity in assay [24] came out at 2.87%; in [5], 13.6%; in [25] it was 26.4%; in assay [26], 15.7%; in assay [27] it was 12.7%; in assay [28] it was 5.62%. The Activity is 15.1% in [29]; 18.4% in assay [30]; 73.7% in assay [31]; 4% in assay [6]; 2.59% in assay [32]; 3.45% in [33]. In addition, the Activity in [34] was found to be 52%; in [35], 66.7%; in [36] it was 19.8%; in assay [37], 14.7%; in assay [38], 17%. Besides, the results for the concentration for 50% growth inhibition (GI50) in assay [1], in [2] and in assay [3] were 0.47 µM, 0.74 µM and 1.47 µM, respectively.

As to `O=C(COc1c(-c2ccccc2)oc2ccccc2c1=O)Nc1ccc(-c2ccccc2)cc1`, the GI50 in assay [1], in [2] and in [3] was > 10 µM in each case.

Consider `O=C(COc1ccc2c(=O)c(-c3ccccc3)coc2c1)Nc1ccc(F)cc1`, for which the GI50 was 2.5 µM in assay [1], 0.55 µM in assay [2] and > 10 µM in assay [3].

Turning to `O=C(COc1c(-c2ccccc2)oc2ccccc2c1=O)Nc1ccc(F)cc1`, the 50% growth inhibitory concentration (GI50) in assay [1] was > 10 µM; in [2] it was 9.5 µM; in assay [3], > 10 µM.

`O=C(COc1ccc2c(=O)c(-c3ccccc3)coc2c1)Nc1ccccc1`: the GI50 in assay [1], in assay [2] and in assay [3] was > 10 µM throughout.

On to `O=C(COc1ccc2oc(-c3ccccc3)cc(=O)c2c1)Nc1ccc2ccccc2c1`, for which the 50% growth inhibitory concentration (GI50) in assay [1] is > 10 µM; in [2], 6.75 µM; in assay [3] it was 6.71 µM.
